Active and inactive are the calls of the source. The rule behind the calls is not given here.
Experiments:
Homo sapiens = species on record: Homo sapiens; test: Selectivity index, ratio of IC50 for human CYP11B1 to IC50 for human CYP11B2
Procedure, shortened: (§1)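 Human CYP11B2 and CYP11B1 inhibition was tested in cell-based assays. Selectivity was taken as the hCYP11B1 IC50 divided by the hCYP11B2 IC50.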

[1] = molecular target: T1, Cytochrome P450 11B1, mitochondrial (Homo sapiens, UniProt P15538); test: Inhibition of human CYP11B1 expressed in V79 cells incubated for 1 hr before 11-deoxycortisol substrate addition by HTRF-based assay; format: cell-based; procedure, shortened: as §1
T1 sequence (P15538 whole entry): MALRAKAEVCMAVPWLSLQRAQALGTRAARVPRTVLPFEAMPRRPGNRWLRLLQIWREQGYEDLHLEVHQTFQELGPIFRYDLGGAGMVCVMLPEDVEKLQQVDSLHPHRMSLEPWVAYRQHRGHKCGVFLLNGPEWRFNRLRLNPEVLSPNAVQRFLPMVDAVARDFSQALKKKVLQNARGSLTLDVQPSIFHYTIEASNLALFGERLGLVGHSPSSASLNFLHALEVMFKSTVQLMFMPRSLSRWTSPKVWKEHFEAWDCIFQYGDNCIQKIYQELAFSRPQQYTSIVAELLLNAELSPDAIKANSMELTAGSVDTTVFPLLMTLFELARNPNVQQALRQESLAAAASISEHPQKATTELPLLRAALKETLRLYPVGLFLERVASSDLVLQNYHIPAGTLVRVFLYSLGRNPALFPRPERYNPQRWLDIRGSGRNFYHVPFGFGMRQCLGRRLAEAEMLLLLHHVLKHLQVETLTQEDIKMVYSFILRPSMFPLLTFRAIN

[2] = molecular target: T2, Cytochrome P450 11B2, mitochondrial (Homo sapiens, UniProt P19099); test: Inhibition of human CYP11B2 expressed in V79 cells incubated for 1 hr before 11-deoxycorticosterone substrate addition by HTRF-based assay; format: cell-based; procedure, shortened: as §1
T2 sequence (P19099 whole entry): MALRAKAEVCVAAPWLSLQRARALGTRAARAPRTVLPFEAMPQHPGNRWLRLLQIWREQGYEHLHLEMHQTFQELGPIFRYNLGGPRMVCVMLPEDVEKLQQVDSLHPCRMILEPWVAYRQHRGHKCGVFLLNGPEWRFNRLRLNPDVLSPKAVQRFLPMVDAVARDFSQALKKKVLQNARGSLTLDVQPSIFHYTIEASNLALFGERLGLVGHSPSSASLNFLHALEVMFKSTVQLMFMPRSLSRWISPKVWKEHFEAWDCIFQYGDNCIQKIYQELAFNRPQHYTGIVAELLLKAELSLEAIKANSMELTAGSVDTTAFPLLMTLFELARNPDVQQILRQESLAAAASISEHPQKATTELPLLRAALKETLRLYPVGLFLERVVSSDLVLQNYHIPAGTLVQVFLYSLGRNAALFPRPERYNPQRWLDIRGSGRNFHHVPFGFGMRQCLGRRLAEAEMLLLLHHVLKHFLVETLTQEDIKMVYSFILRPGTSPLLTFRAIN

V79 = test: Inhibition of rhesus monkey CYP11B2 expressed in V79 cells incubated for 1 hr before 11-deoxycorticosterone substrate addition by HTRF-based assay; format: cell-based; conditions: Macaca mulatta
[3] = Fraction unbound in rat plasma at […] incubated for 4 hrs by equilibrium dialysis and LC/MS method; format: ADME, cell-free
[4] = molecular target: T3, Cytochrome P450 11B2, mitochondrial (Rattus norvegicus, UniProt P30099); test: Inhibition of rat CYP11B2 expressed in V79 cells incubated for 1 hr before 11-deoxycorticosterone substrate addition by HTRF-based assay; format: cell-based; conditions: v79, 1 h
T3 sequence (P30099 whole entry): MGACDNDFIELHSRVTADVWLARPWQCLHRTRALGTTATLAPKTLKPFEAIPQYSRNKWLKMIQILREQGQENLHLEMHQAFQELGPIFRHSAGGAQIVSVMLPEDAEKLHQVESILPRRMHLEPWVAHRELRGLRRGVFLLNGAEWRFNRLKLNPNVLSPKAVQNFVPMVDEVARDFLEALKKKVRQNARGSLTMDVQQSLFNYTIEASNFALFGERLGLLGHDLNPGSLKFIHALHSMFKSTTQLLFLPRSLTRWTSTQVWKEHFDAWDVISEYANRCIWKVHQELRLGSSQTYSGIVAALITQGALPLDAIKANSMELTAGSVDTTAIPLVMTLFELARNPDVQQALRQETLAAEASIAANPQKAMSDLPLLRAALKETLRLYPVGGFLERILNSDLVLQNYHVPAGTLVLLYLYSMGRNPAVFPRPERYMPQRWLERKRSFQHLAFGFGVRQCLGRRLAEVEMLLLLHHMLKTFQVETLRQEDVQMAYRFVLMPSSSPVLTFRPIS

[5] = Oral bioavailability in Sprague-Dawley rat at 2 mg/kg by LC-MS/MS method; format: ADME, organism-based; conditions: in vivo
Procedure, shortened: (§2)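 In the rat pharmacokinetic study, AUC was normalized for dose (μM·h·kg/mg), plasma clearance was expressed in mL/min/kg, and oral bioavailability was calculated.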

[6] = Plasma clearance in Sprague-Dawley rat at 2 mg/kg, po or 1 mg/kg, iv by LC-MS/MS method; format: ADME, organism-based; procedure, shortened: as §2
[7] = Intrinsic clearance in rat liver microsomes at […] incubated for 10 mins before NADPH addition by LC/MS method; format: ADME; conditions: read-out: CLH
Rattus norvegicus = test: Dose normalized AUC in Sprague-Dawley rat at 2 mg/kg, po or 1 mg/kg, iv by LC-MS/MS method; format: ADME, organism-based; conditions: in vivo; procedure, shortened: as §2

SMILES | Ratio IC50 (Homo sapiens) | IC50 [1] | IC50 [2] | also measured
N#Cc1cncc(-c2nc3cc(F)c(F)cc3n2C2CC2)c1 | 70 | 1550 nM | 22.3 nM | 
N#Cc1ccc2c(c1)nc(-c1cccnc1)n2C1CC1 | > 6 | > 10000 nM | 1770 nM | 
Fc1ccc2nc(-c3cccnc3)n(C3CCC3)c2c1 |  | > 10000 nM | > 5000 nM | 
Fc1cc2nc(-c3cccnc3)n(C3CC3)c2cc1F | 176 | 370 nM | 2.1 nM | inhibition (V79): Active; fraction unbound at 4 h [3]: 0.15; inhibition (INH) [4]: Not Active; bioavailability [5]: 92%; clearance [6]: 43 mL/min/kg; CLint scaled [7]: < 20 mL/min/kg; AUC/dose (Rattus norvegicus): 1.32 µM·kg·h/mg
Fc1ccc2nc(-c3cccnc3)n(Cc3ccccc3)c2c1 | > 14 | > 8330 nM | 607 nM | 
N#Cc1ccc2nc(-c3cccnc3)n(C3CC3)c2c1 | 309 |  | 1.2 nM | 
Fc1cncc(-c2nc3cc(F)c(Cl)cc3n2C2CC2)c1 | 296 | 251 nM | 0.8 nM | 
CC(C)n1c(-c2cccnc2)nc2ccc(F)cc21 | 28 | 3920 nM | 138 nM | 
Fc1cccc2nc(-c3cccnc3)n(C3CC3)c12 | > 93 | > 10000 nM | 107 nM | 
CS(=O)(=O)c1ccc2c(c1)nc(-c1cccnc1)n2C1CC1 |  | > 10000 nM | > 1000 nM | 
Fc1ccc2c(c1)nc(-c1cccnc1)n2C1CC1 | 142 |  |  | 
N#Cc1cc2c(cc1F)nc(-c1cncc(F)c1)n2C1CC1 | 225 | 225 nM | 1 nM | 
CC1(n2c(-c3cccnc3)nc3ccc(F)cc32)CC1 | 179 | 2860 nM | 16 nM | fraction unbound at 4 h [3]: 0.19; bioavailability [5]: 32%; clearance [6]: 131 mL/min/kg; CLint scaled [7]: 82 mL/min/kg; AUC/dose (Rattus norvegicus): 0.2 µM·kg·h/mg
COc1c(C)cncc1-c1nc2cc(F)c(F)cc2n1C1CC1 | 709 | 435 nM | 0.6 nM | 
Fc1cccc2c1nc(-c1cccnc1)n2C1CC1 | > 38 | > 8330 nM | 219 nM | 
COc1ccc2c(c1)nc(-c1cccnc1)n2C1CC1 |  | > 10000 nM | > 1000 nM | 
c1cncc(-c2nc3ccccc3n2C2CC2)c1 | > 170 | > 8330 nM | 49 nM | 

SMILES | Ratio IC50 (Homo sapiens) | IC50 [1] | IC50 [2] | also measured
Fc1cc2nc(-c3cnccc3C(F)(F)F)n(C3CC3)c2cc1F | 98 | 795 nM | 8.1 nM | 
FC(F)(F)c1ccc2c(c1)nc(-c1cccnc1)n2C1CC1 [MSD-CYP11B2-Negative-control] |  | > 10000 nM | > 10000 nM | 
Cc1ccncc1-c1nc2cc(F)c(F)cc2n1C1CC1 | 71 | 723 nM | 10.2 nM | 
Fc1ccc2nc(-c3cccnc3)n(CC(F)(F)F)c2c1 | > 15 | > 8330 nM | 561 nM | 
Clc1ccc2nc(-c3cccnc3)n(C3CC3)c2c1 | 215 | 477 nM | 2.2 nM | 
N#Cc1cc2c(cc1F)nc(-c1cccnc1)n2C1CC1 | 195 | 117 nM | 0.6 nM | 
CCn1c(-c2cccnc2)nc2ccc(F)cc21 | 60 | 2100 nM | 35 nM | 
Fc1cc2nc(-c3cccnc3)n(C3CC3)c2cc1Cl | 835 | 334 nM | 0.4 nM | 
Fc1ccc2nc(-c3cccnc3)[nH]c2c1 | < 1 | 1990 nM | > 10000 nM | 
Cn1c(-c2cccnc2)nc2ccc(F)cc21 | 56 | 677 nM | 12 nM | fraction unbound at 4 h [3]: 0.25; bioavailability [5]: 37%; clearance [6]: 59 mL/min/kg; CLint scaled [7]: 30 mL/min/kg; AUC/dose (Rattus norvegicus): 0.56 µM·kg·h/mg
FC(F)(F)c1ccc2nc(-c3cccnc3)n(C3CC3)c2c1 | 7 | 1830 nM | 254 nM | 
Fc1ccc2nc(-c3cccnc3)n(C3CC3)c2c1 | 100 | 401 nM | 4 nM | fraction unbound at 4 h [3]: 0.15; bioavailability [5]: 77%; clearance [6]: 28 mL/min/kg; CLint scaled [7]: 28 mL/min/kg; AUC/dose (Rattus norvegicus): 1.82 µM·kg·h/mg
COc1cncc(-c2nc3cc(F)c(F)cc3n2C2CC2)c1 | 606 | 250 nM | 0.4 nM | 
CC(C)(C)n1c(-c2cccnc2)nc2ccc(F)cc21 |  | > 10000 nM | > 5000 nM | 
COc1ccc2nc(-c3cccnc3)n(C3CC3)c2c1 | 83 | 1980 nM | 24 nM | 
Cc1cncc(-c2nc3cc(F)c(F)cc3n2C2CC2)c1C | 74 | 17.7 nM | 0.2 nM | 

— ChEMBL document CHEMBL3580617, “Discovery of Benzimidazole CYP11B2 Inhibitors with in Vivo Activity in Rhesus Monkeys” (ACS Med Chem Lett, 2015)
